Results from article PMC6408977 (Journal of controlled release : official journal of the …, 2019).
Values belong to the molecule of their own block, whether it stands above or below them. Non-standard residues stand in square brackets, D forms with d. Residues, ends and D or L forms follow the SMILES beside them. Tyr(3-I) = N[C@@H](Cc1ccc(O)c(I)c1)C(=O)O

How the values were obtained:
[1] = Tissue biodistribution measurements; parameters: species or system Balb/c mice; details: mouse, in vivo, iv
How it was run: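 Female Balb/c mice, 8–12 weeks old, from an in-house colony (n = 3). Tissue radioactivity was measured at 1 h and 4 h post-injection, alongside whole-body SPECT/CT imaging at the same times.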

[2] = biological target: albumin; details: read-out: Albumin dissociation constant; cited from earlier work
[3] = biological target: human serum albumin (Homo sapiens) (UniProt P02768); details: cited from earlier work

tissue uptake at 1 h [1]: 18 %ID/g
tissue uptake at 4 h [1]: 10 %ID/g
Molecule: CC(C)C[C@H](NC(=O)CNC(=O)[C@H](C)NC(=O)[C@H](Cc1ccc(O)c(I)c1)NC(=O)CN)C(=O)N[C@@H](C)C(=O)NCC(=O)N[C@@H](CC(C)C)C(=O)N[C@@H](CC(C)C)C(=O)NCC(=O)N[C@@H](CC(C)C)C(=O)N[C@@H](CCC(=O)O)C(=O)NCC(=O)N[C@@H](CC(C)C)C(=O)N[C@@H](CC(C)C)C(=O)NCC(=O)N[C@@H](CC(C)C)C(=O)N1CCC[C@H]1C(=O)N[C@@H](CC(C)C)C(=O)NCC(=O)N[C@@H](CC(C)C)C(=O)N[C@@H](CC(C)C)C(=O)N[C@@H](CCC(=O)O)C(=O)NCC(=O)N[C@@H](CC(C)C)C(=O)N[C@@H](Cc1c[nH]c2ccccc12)C(=O)N[C@@H](CC(C)C)C(=O)NCC(=O)N[C@@H](CC(C)C)C(=O)N[C@@H](CCC(=O)O)C(=O)N[C@@H](CC(C)C)C(=O)N[C@@H](CCC(=O)O)C(=O)NCC(=O)N[C@@H](CC(N)=O)C(=O)O [^125I-ATRAM] (H-G[Tyr(3-I)]AGLAGLLGLEGLLGLPLGLLEGLWLGLELEGN-OH; N-terminus and C-terminus assumed)

Molecule: CC1(C)S[C@@H]2[C@H](NC(=O)Cc3ccccc3)C(=O)N2[C@H]1C(=O)O [penicillin G]
Kd [2]: 833 µM

Molecule: insulin detemir (from UniProt P01308)
Kd [3]: 4.16 µM
